Bioassay records deposited in PubChem BioAssay by several laboratories.
PMI activator: phosphomannose isomerase (human) activation; 190,000 compounds, 0.005% hits; P34949; purified human PMI, coupled resazurin fluorescence, 20 min; hits give high values; 1 = vehicle control, 0 substrate-free wells; AID 1214; activation factor at 20 µM;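 active = activation factor of 2 or more at 20 µM, relative to plate controls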
Target sequence (P34949 whole entry, looked up): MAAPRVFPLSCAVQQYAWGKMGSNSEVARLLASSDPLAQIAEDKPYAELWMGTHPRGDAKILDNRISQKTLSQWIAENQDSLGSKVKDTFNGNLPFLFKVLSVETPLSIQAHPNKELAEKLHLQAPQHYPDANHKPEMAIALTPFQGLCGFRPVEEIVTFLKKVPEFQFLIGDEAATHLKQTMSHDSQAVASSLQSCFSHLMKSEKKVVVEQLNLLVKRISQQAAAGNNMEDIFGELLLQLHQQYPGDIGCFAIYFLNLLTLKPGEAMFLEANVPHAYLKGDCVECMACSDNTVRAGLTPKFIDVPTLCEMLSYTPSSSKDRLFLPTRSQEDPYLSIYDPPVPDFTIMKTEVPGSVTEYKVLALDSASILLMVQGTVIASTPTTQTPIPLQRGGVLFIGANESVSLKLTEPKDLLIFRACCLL
PTEN del growth: PTEN-deleted cell growth suppression | HCT116 PTEN-null viability, CellTiter-Glo, 60 h; hits give low values | viability, % at 10 µM | 140,000 compounds, 1.2% hits;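 active = viability at or below a set limit, 4 SD under the median of all tested compounds, cut at about 3.7% in these data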;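 note: PTEN knockout HCT116 line with beta catenin targeted HCT116 as companion control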
PMI act hi M6P: activators of human phosphomannose isomerase at near-saturating mannose 6-phosphate. activation factor at 20 µM. 190,000 compounds, 0.34% hits. P34949. AID 1216. coupled PMI enzyme assay, resazurin fluorescence, 20 min; hits give high values; 1 = untreated enzyme, 0 = substrate-free blank;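 active = activation factor of 2 or more at 20 µM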
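Material: human phosphomannose isomerase with PGI, G6PDH, diaphorase coupling enzymes. Quantity: 15 ng/mL PMI. Medium: HEPES pH 7.4 buffer with MgCl2 and Tween-20. Reagent: Near-saturating mannose-6-phosphate, 1.0 mM. Compound: 20 µM single dose. Times: enzyme reaction with compound 20 min at room temperature. Detection: resorufin fluorescence at Ex 544/Em 590 nm.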
bCat KO growth: beta-catenin-lacking colon tumor cell growth suppression. AID 818. 140,000 compounds, 1.5% hits. HCT116 beta-catenin knockout viability, CellTiter-Glo, 60 h; hits give low values. viability, % at 10 µM;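 active = viability at or under a set limit, the compound median less 4 SD, cut at about 6% in these data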;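 note: 0% = Hyamine 1622 control at 20 µM and 100% = untreated cell control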
L major viab: reduces viability of Leishmania major promastigotes; resazurin fluorescence viability; inhibition, % at 10 µM; 200,000 compounds, 9% hits; AID 1063; in the data active = inhibition above about 50%;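 note: promastigotes grown with compound for 44 hours at 28 °C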
Active calls of the source: *. Shown are actives, neighbours in structure and some others; about 9.6% of the full set was active somewhere.

`COc1ccc(NC(=O)CCN2CCN(S(=O)(=O)c3ccc(C(C)C)cc3)CC2)cc1` gave PMI activator 0.9, PTEN del growth 55, PMI act hi M6P 1, bCat KO growth 45 and L major viab 3.
Screening CCCCc1ncc(CN2CCC(CC3CCCCO3)(C(=O)OCC)CC2)[nH]1 (stereo unspecified) returned PMI activator 0.9, PMI act hi M6P 0.8 and L major viab 11.
`CN(C)CCCN(C(=O)c1cccc(N2C(=O)CCC2=O)c1)c1nc2cc3c(cc2s1)OCO3` gave PMI activator 1.1, PMI act hi M6P 1.1 and L major viab -6.
For O=C(O)CCC(=O)CCC(=O)c1ccc(Cl)cc1 the results were PMI activator 0.9, PTEN del growth 86, PMI act hi M6P 1, bCat KO growth 86 and L major viab 3.
`OC(COC(c1ccccc1)c1ccccc1)CN1CCOCC1` (stereo unspecified) gave PMI activator 1.1, PMI act hi M6P 1.1 and L major viab 3.
`Clc1cccc(/C=N/Nc2ncnc3ccccc23)c1` gave PMI activator 1.2, PTEN del growth 7, PMI act hi M6P 1.2, bCat KO growth 2.8* and L major viab 35.
`Cc1ccc(NC(=O)CC2=NC(=O)C(CC(=O)Nc3ccccc3F)S2)cc1` (stereo unspecified) gave PMI activator 1, PMI act hi M6P 1 and L major viab 6.
CC1(C)CC(=O)C2=C(C1)N=c1s/c(=C/c3ccc(F)c(F)c3)c(=O)n1C2c1ccc(F)cc1 (stereo unspecified) was read as PMI activator 0.9, PTEN del growth 55, PMI act hi M6P 0.9, bCat KO growth 57 and L major viab 100*.
`CNC(=S)N1N=C(c2ccc(C)cc2)CC1c1cc(OC)ccc1OC` (stereo unspecified) gave PMI activator 1, PMI act hi M6P 1 and L major viab 53*.
Screening Cc1nc2nc(-c3cccnc3)[nH]n2c(=O)c1C returned PMI activator 0.9, PTEN del growth 95, PMI act hi M6P 0.9, bCat KO growth 95 and L major viab 1.
COc1ccc(C(=O)COc2cccc(NC(=O)c3ccco3)c2)cc1 was read as PMI activator 1, PTEN del growth 92, PMI act hi M6P 1, bCat KO growth 100 and L major viab 59*.
O=C(NCC1CCCO1)C1CC(=O)N(C2CCCC2)C1 (stereo unspecified) was read as PMI activator 1.1, PTEN del growth 113, PMI act hi M6P 1.1, bCat KO growth 104 and L major viab -8.
`O=[N+]([O-])c1ccc(/C=N/n2cnc3ccccc32)s1` gave PMI activator 1, PTEN del growth 3.0*, PMI act hi M6P 0.9, bCat KO growth 2.4* and L major viab 100*.
COc1ccccc1CNC(=O)Nc1cccs1 was read as PMI activator 0.9, PTEN del growth 91, PMI act hi M6P 1.2, bCat KO growth 85 and L major viab -3.
Oc1c(Cl)cc(Cl)cc1CNn1cnnc1 was read as PMI activator 0.9, PMI act hi M6P 0.9 and L major viab -4.
Screening O=P(COCCOCCOCCOCP(=O)(c1ccccc1)c1ccccc1)(c1ccccc1)c1ccccc1 returned PMI activator 1, PMI act hi M6P 1 and L major viab -3.
`Cc1nn(Cc2ccc(F)cc2)c(C)c1NC(=O)c1cnn2c1NC(c1cccs1)CC2C(F)(F)F` (stereo unspecified) gave PMI activator 0.9, PTEN del growth 46, PMI act hi M6P 0.9, bCat KO growth 63 and L major viab 41.
For COc1ccc(-c2ccccc2)cc1NCc1ccc(OC)c(OC)c1 the results were PMI activator 0.8, PTEN del growth 92, PMI act hi M6P 0.8, bCat KO growth 87 and L major viab 99*.
`COC(=O)CCC(=O)NC(=S)Nc1ccccc1F` gave PMI activator 1, PMI act hi M6P 1 and L major viab -6.
`COc1ccc(-c2cnnn2-c2ccc(NC(=O)c3ccc(S(=O)(=O)N4CCCCC4)cc3)cc2)cc1` gave PMI activator 0.7, PTEN del growth 75, PMI act hi M6P 0.9, bCat KO growth 81 and L major viab 99*.
Screening Cc1ccccc1NC(=O)N1CCN(C/C=C/c2ccccc2)CC1 returned PMI activator 1.1, PMI act hi M6P 1 and L major viab 3.
For O=C1C(NS(=O)(=O)c2cccs2)=C(N2CCN(c3cccc(C(F)(F)F)c3)CC2)C(=O)c2ccccc21 the results were PMI activator 1.4, PTEN del growth 61, PMI act hi M6P 1.9, bCat KO growth 75 and L major viab 62*.
For CCOC(=O)N1CCC(N(CCOC)C(=S)Nc2cccc(SC)c2)CC1 the results were PMI activator 1, PMI act hi M6P 1 and L major viab 65*.
Clc1cc(Br)ccc1OCCCNCc1ccccc1 was read as PMI activator 1.2, PTEN del growth 74, PMI act hi M6P 1.1, bCat KO growth 78 and L major viab 99*.
For C=CCNc1nc(N2CCCC2)nc2ccccc12 the results were PMI activator 0.9, PTEN del growth 39, PMI act hi M6P 0.9, bCat KO growth 46 and L major viab 100*.
`COc1ccc(-c2[nH]ncc2CN(CCO)CC23CC4CC(CC(C4)C2)C3)c(OC)c1` gave PMI activator 0.8, PMI act hi M6P 0.8 and L major viab 11.
Screening CCOC(=O)c1c(NC(=O)CSc2nnc(-c3ccncc3)n2Cc2ccco2)sc(C)c1C returned PMI activator 0.9, PTEN del growth 82, PMI act hi M6P 0.9, bCat KO growth 86 and L major viab 56*.
For COc1ccc(/C=C/C(=O)NC2=NCCS2)cc1OC the results were PMI activator 1, PMI act hi M6P 1 and L major viab 5.
Screening COc1cc2c(cc1OC)CN(Cc1cc(=O)oc3cc(C)c(Cl)cc13)CC2 returned PMI activator 1.7, PTEN del growth 59, PMI act hi M6P 2.3*, bCat KO growth 82 and L major viab 60*.
`Cc1nnc2n(c1=O)N=C(c1ccc(Cl)cc1)CS2` gave PMI activator 0.9, PTEN del growth 94, PMI act hi M6P 1, bCat KO growth 85 and L major viab 80*.
